Drawing on ChEMBL document CHEMBL4346674, “Structure-activity relationships and mechanistic studies of novel mitochondria-targeted, leishmanicidal derivatives of the 4-aminostyrylquinoline scaffold” (Eur J Med Chem, 2019), this text covers selectivity ratio, Activity and IC50 for 24 molecules.

A short description of data set [1]: Selectivity index, ratio of IC50 for mouse J774 cells to IC50 for Leishmania pifanoi […] axenic amastigotes. Type of data set: toxicity. The following applies: read-out: Ratio IC50.
The subject of data set [2] is Leishmania donovani. Description: Antileishmanial activity against Leishmania donovani promastigotes harboring 3-Luc gene assessed as decrease in parasites viability using DMNEP-D-luciferin as substrate at 50 uM incubated for 10 mins by luminescence assay relative to control. Type of data set: functional. The method, boiled down:
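3-Luc L. donovani promastigotes, episomally expressing cytoplasmic firefly luciferase and grown at 26 °C in RPMI 1640-modified medium + 10% HIFCS with G-418 (30 µg/ml). Assay: cells at 20 × 10^6/ml in HBSS-Glc with caged DMNPE-luciferin (50 µM final). Compound added once luminescence plateaued; luminescence followed over time, expressed as % of value at addition (100%). Luciferase inhibition controls run.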

In data set [3] the test system is Leishmania donovani. Description: Antileishmanial activity against Leishmania donovani MHOM/SD/00/1S-2D promastigotes incubated for 72 hrs by MTT assay. In kind it is functional, organism-based. The gist of the method: (§1)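 Parasites washed in HBSS-Glc and resuspended at 2×10^6 cells/ml in fresh growth medium with compound at 0.78-50.0 µM. Promastigotes grown in RPMI 1640-modified medium + 10% HIFCS, 72 h at 26 °C; axenic amastigotes in medium 199 + 20% HIFCS + 50 µg/ml hemin, 96 h at 32 °C. MTT 0.5 mg/ml for 2 h, formazan dissolved in SDS (5% final), absorbance 590 nm. Triplicates, ≥2 experiments, IC50 computed.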
(Formazan colour is commonly taken as a measure of viable cells.)

Another data set relates to J774. Description: Cytotoxicity against mouse J774 cells incubated for 48 hrs by MTT assay. In kind it is cell-based. The following applies: J774, 48 h. The method, boiled down:
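J774.1 cells grown in RPMI-1640 + 10% heat-inactivated FCS, 2 mM L-glutamine, penicillin-streptomycin, 37 °C, 5% CO2. Seeded at 10^5 cells/well and left overnight, then compound in fresh medium for 48 h. MTT 0.5 mg/ml final, 2 h; SDS 0.1% final, 2 h at 37 °C; read at 595 nm. Triplicate samples, ≥2 independent experiments; CC50 calculated.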

In data set [4] the test system is Leishmania donovani. The experiment in a line: Induction of plasma membrane permeabilization in Leishmania donovani MHOM/SD/00/1S-2D promastigotes at 50 uM by sytox green-based fluorescence assay. Type of data set: functional, organism-based. The method, boiled down:
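Promastigotes at 20×10^6 cells/ml in HBSS-Glc with SYTOX Green 1.0 μM final. Compound added after a stable baseline; fluorescence rise (ex 504/em 524 nm) monitored. Values given as percent of full permeabilization by 0.1% Triton X-100.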

A further data set concerns Leishmania pifanoi. Description: Antileishmanial activity against Leishmania pifanoi […] axenic amastigotes incubated for 96 hrs by MTT assay. In kind it is functional, organism-based. The method, boiled down:
as §1

The test system of data set [5] is Leishmania donovani. Description: Induction of mitochondrial dysfunction in Leishmania donovani MHOM/SD/00/1S-2D promastigotes as mitochondrial membrane potential at 50 uM incubated for 4 hrs by Rh123 staining based flow cytometry. Type of data set: functional, organism-based. For orientation: In flow cytometry, cells or beads pass a laser one at a time.
Data set [6] concerns Leishmania donovani. The experiment in a line: Induction of mitochondrial dysfunction in Leishmania donovani MHOM/SD/00/1S-2D promastigotes as mitochondrial membrane potential at 25 uM incubated for 4 hrs by Rh123 staining based flow cytometry. Type of data set: functional, organism-based.
The test system of data set [7] is Leishmania donovani. Description: Induction of morphological damage in Leishmania donovani MHOM/SD/00/1S-2D promastigotes assessed as increase in intracellular acidic pH at 5 uM pretreated with acridine orange followed by compound addition and measured at 1 hr by acridine orange based confocal microscopic method. Type of data set: functional, organism-based. The gist of the method: (§2)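 Promastigotes at 40×10^6 cells/ml loaded with acridine orange 2 μM (5 min, 26 °C), washed and readjusted to the same density. Kinetic fluorescence (ex 488/em 530 nm) followed after adding compound 5 μM once the signal was stable. For confocal imaging, loaded cells were given compound 5 μM for 1 h, washed and immobilized on hydrogel; imaged at ex 488/em 650 nm.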

Data set [8] deals with Leishmania donovani. Description: Induction of morphological damage in Leishmania donovani MHOM/SD/00/1S-2D promastigotes assessed as increase in intracellular acidic pH at 5 uM pretreated with acridine orange followed by compound addition by acridine orange based fluorescence assay. Type of data set: functional, organism-based. The gist of the method:
as §2

The source made the active and inactive calls. The rule behind the calls is not given here. A value given as a limit tells only on which side of the number the result lay.

Turning to `CN(C)CC(=O)NCCNc1cc(/C=C/c2ccccc2)nc2ccccc12`, in data set [1], the selectivity ratio is 13.6. Moreover, the Activity in the data set on Leishmania donovani [2] stood at 62.7%. The IC50 (in general, the concentration that inhibits the measured activity by half) in the data set on Leishmania donovani [3] came out at 1.6 µM; in the data set with J774, 15 µM; in the data set with Leishmania pifanoi it was 1.1 µM. Besides, the outcome in the data set with Leishmania donovani [4] was inactive.
For the molecule `O=C(CN1CCOCC1)NCCNc1cc(/C=C/c2ccccc2)nc2ccccc12`, in the data set with Leishmania donovani [2], the Activity was 79.8%. For the same molecule, the IC50 was 1.3 µM in the data set with Leishmania donovani [3], greater than 50 µM in the data set with J774 and greater than 25 µM with Leishmania pifanoi. In the data set with Leishmania donovani [4], the outcome was inactive.
As for `CC(=O)N(C(C)=O)c1cc(/C=C/c2ccccc2)nc2ccccc12`, the selectivity ratio in data set [1] was greater than 1.86. Moreover, the IC50 in the data set on Leishmania donovani [3] is 35.1 µM; with J774 it was greater than 25 µM; in the data set on Leishmania pifanoi it was 13.4 µM.
With `CCN(CC)CC(=O)NCCNc1cc(/C=C/c2ccccc2)nc2ccccc12`, in data set [1], the selectivity ratio stood at 0.8. In the data set on Leishmania donovani [2], the Activity is 43.2%. Further, the figures for the IC50 in the data set on Leishmania donovani [3], with J774 and with Leishmania pifanoi were 1.6 µM, 0.7 µM and 0.9 µM, respectively. In addition, in the data set with Leishmania donovani [4], the outcome was inactive.
For `NCCNc1cc(/C=C/c2ccccc2)nc2ccccc12`, in [1], the selectivity ratio was less than 0.1. Also, the results for the IC50 with Leishmania donovani [3], in the data set on J774 and in the data set with Leishmania pifanoi were 2.4 µM, 4.6 µM and greater than 50 µM, respectively.
Taken in the same sequence, the figures for `O=C(CN1CCN(c2ccccc2)CC1)NCCNc1cc(/C=C/c2ccccc2)nc2ccccc12` were 3, 2.1 µM, 4.5 µM and 1.5 µM.
With `CN1CCN(CC(=O)NCCNc2cc(/C=C/c3ccccc3)nc3ccccc23)CC1`, the selectivity ratio in data set [1] worked out at 9.7. Further, in the data set on Leishmania donovani [2], the Activity turned out to be 78.5%. Also, the IC50 came out at 3.5 µM in the data set with Leishmania donovani [3], 34 µM with J774 and 3.5 µM in the data set on Leishmania pifanoi. Further, the outcome in the data set on Leishmania donovani [4] was inactive.
For `O=C(CNc1ccccc1)NCCCCNc1cc(/C=C/c2ccccc2)nc2ccccc12`, in [1], the selectivity ratio was determined as 0.48. Further, the values for the IC50 in the data set on Leishmania donovani [3], in the data set with J774 and in the data set with Leishmania pifanoi were 1.6 µM, 3.3 µM and 6.9 µM, respectively.
Taken in the same sequence, the figures for `O=C(CNc1ccccc1)NCCNc1cc(/C=C/c2ccccc2)nc2ccccc12` were 1.8, 3.3 µM, 7.8 µM and 4.3 µM.
Taken in the same sequence, the figures for `CC(C)(C)OC(=O)NCCNc1cc(/C=C/c2ccccc2)nc2ccccc12` were 1.5, 0.45 µM, 6.6 µM and 4.3 µM.
For the molecule `O=C(CN1CCCCC1)NCCNc1cc(/C=C/c2ccccc2)nc2ccccc12`, the selectivity ratio in data set [1] stood at 3.4. Further, the outcome with Leishmania donovani [5] and with Leishmania donovani [6] was Active. Moreover, the Activity in the data set on Leishmania donovani [2] came to 46.4%. Further, the values for the IC50 in the data set with Leishmania donovani [3], with J774 and with Leishmania pifanoi were 2.1 µM, 4.7 µM and 1.2 µM, respectively. For the same molecule, the result with Leishmania donovani [4] was inactive.
`Cc1cc(N)c2ccccc2n1`: the IC50 in the data set with Leishmania donovani [3] is 10.9 µM; with J774, greater than 50 µM; in the data set on Leishmania pifanoi it was greater than 50 µM.
As for `C(=C\c1ccc2ccccc2n1)/c1ccccc1`, the result in the data set on Leishmania donovani [7] and in the data set with Leishmania donovani [8] was inactive. Also, the IC50 in the data set on Leishmania donovani [3], with J774 and with Leishmania pifanoi was greater than 50 µM throughout.
Turning to `CCN(CC)Cc1cc(Nc2cc(/C=C/c3ccccc3)nc3ccccc23)ccc1O`, the selectivity ratio in [1] was determined as 4.1. For the same molecule, the Activity in the data set with Leishmania donovani [2] was found to be 81.8%. Further, the results for the IC50 with Leishmania donovani [3], in the data set on J774 and in the data set on Leishmania pifanoi were 9.6 µM, 37 µM and 9 µM, respectively.
For the molecule `CCOCC(=O)NCCCCNc1cc(/C=C/c2ccccc2)nc2ccccc12`, the selectivity ratio in [1] worked out at 1.6. Besides, the IC50 turned out to be 1.06 µM in the data set with Leishmania donovani [3], 7.2 µM with J774 and 4.5 µM in the data set on Leishmania pifanoi. Moreover, the outcome in the data set with Leishmania donovani [4] was inactive.
Regarding `CC(=O)Nc1cc(/C=C/c2ccccc2)nc2ccccc12`, the selectivity ratio in data set [1] was greater than 2.6. Also, the results for the IC50 with J774 and in the data set on Leishmania pifanoi were greater than 25 µM and 9.5 µM, respectively.
As to `C(=C\c1cc(-c2c[nH]c3ccccc23)c2ccccc2n1)/c1ccccc1`, the selectivity ratio in data set [1] was found to be 4.1. Moreover, in the data set on Leishmania donovani [2], the Activity worked out at 64.6%. The IC50 was determined as 1.5 µM with Leishmania donovani [3], 4.1 µM in the data set with J774 and 1 µM in the data set on Leishmania pifanoi.
Regarding `NCCCCNc1cc(/C=C/c2ccccc2)nc2ccccc12`, the selectivity ratio in data set [1] was less than 0.3. The values for the IC50 in the data set with Leishmania donovani [3], with J774 and in the data set on Leishmania pifanoi were 0.44 µM, 6.6 µM and greater than 25 µM, respectively.
Taken in the same sequence, the figures for `Nc1cc(/C=C/c2ccccc2)nc2ccccc12` were 0.5, 0.5 µM, 4.4 µM and 8.9 µM.
Turning to `O=C(CN1CCCC1)NCCNc1cc(/C=C/c2ccccc2)nc2ccccc12`, the selectivity ratio in data set [1] turned out to be 13.9. Moreover, the Activity in the data set with Leishmania donovani [2] amounted to 49.9%. In addition, the IC50 with Leishmania donovani [3] stood at 2.1 µM; in the data set on J774, 12.5 µM; in the data set with Leishmania pifanoi, 0.9 µM. The result with Leishmania donovani [4] was inactive.
On to `O=C(CNc1ccc(Cl)cc1Cl)NCCCCNc1cc(/C=C/c2ccccc2)nc2ccccc12`, for which the selectivity ratio in [1] was found to be 0.6. Further, the results for the IC50 in the data set with Leishmania donovani [3], in the data set on J774 and in the data set with Leishmania pifanoi were 2.1 µM, 7.3 µM and 12.3 µM, respectively.
Regarding `CC(C)(C)OC(=O)NCCCCNc1cc(/C=C/c2ccccc2)nc2ccccc12`, the selectivity ratio in data set [1] stood at 0.8. In addition, the IC50 is 0.56 µM in the data set on Leishmania donovani [3], 3.7 µM in the data set on J774 and 4.9 µM in the data set on Leishmania pifanoi.
Taken in the same sequence, the figures for `O=C(CNc1ccc(Cl)cc1Cl)NCCNc1cc(/C=C/c2ccccc2)nc2ccccc12` were greater than 41.6, 8.4 µM, greater than 50 µM and 1.2 µM.
`O=C(CN1CCCC1)NCCCCNc1cc(/C=C/c2ccccc2)nc2ccccc12`: the selectivity ratio in data set [1] amounted to 1.4. The outcome in the data set on Leishmania donovani [5] and in the data set on Leishmania donovani [6] was Active. Also, the Activity in the data set on Leishmania donovani [2] is 23.3%. Besides, the IC50 was 0.2 µM with Leishmania donovani [3], 7.1 µM in the data set on J774 and 5.3 µM in the data set with Leishmania pifanoi. Also, in the data set on Leishmania donovani [4], the outcome was inactive.
